GSH bead fluor: compound fluoresces at 488/530 nm on GSH beads. GSH beads flow cytometry, compound fluorescence 488/530 nm; stronger effect = higher value. fluorescence (KMESF) at 10 µM. 0.25% of 190,000 active. AID 1776; in the data active = fluorescence above about 89;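 note: glutathione beads carrying GST-tagged Bcl family fusion proteins plus one bare bead set; values are compound well signal with DMSO vehicle wells as background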
Diaph act CS: diaphorase activation or chemical reduction counter-screen. activation factor at 20 µM. 0.005% of 190,000 active. Diaphorase/resazurin coupled assay, resorufin fluorescence, 16 min; stronger effect = higher value; 1 = vehicle wells, 0 = NADH-free wells;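 active = diaphorase activity raised at least twofold by the compound at 20 µM; inactive = activation factor below 2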
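Assay system: Purified diaphorase enzyme from Clostridium kluyveri | Amount: Enzyme 0.07 U/mL final | Dosing: Compound 20 µM once, DMSO 1% | Timing: 16 min reaction at room temperature | Detection: Fluorescence, excitation 544 nm and emission 590 nm | Evaluation: Higher resorufin formation from activation or reduction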
NCF1 inh: p47phox (human) inhibition. P14598. p47phox/p22phox peptide binding, fluorescence polarization, 2 h. inhibition, % at 24.7 µM. 0.53% of 220,000 active. AID 1274;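 active = inhibition above about 30%, limit read from the data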;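 note: 0% = p47phox with labelled peptide and 100% = labelled peptide alone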
PMI act satM6P: PMI (human) activation, high substrate; 0.34% of 190,000 active; activation factor at 20 µM; P34949; coupled PMI enzyme assay, resazurin fluorescence, 20 min; stronger effect = higher value; 1 = untreated enzyme, 0 = substrate-free blank;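 active = activation factor of 2 or more at 20 µM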
Target sequence (P34949 whole entry, looked up): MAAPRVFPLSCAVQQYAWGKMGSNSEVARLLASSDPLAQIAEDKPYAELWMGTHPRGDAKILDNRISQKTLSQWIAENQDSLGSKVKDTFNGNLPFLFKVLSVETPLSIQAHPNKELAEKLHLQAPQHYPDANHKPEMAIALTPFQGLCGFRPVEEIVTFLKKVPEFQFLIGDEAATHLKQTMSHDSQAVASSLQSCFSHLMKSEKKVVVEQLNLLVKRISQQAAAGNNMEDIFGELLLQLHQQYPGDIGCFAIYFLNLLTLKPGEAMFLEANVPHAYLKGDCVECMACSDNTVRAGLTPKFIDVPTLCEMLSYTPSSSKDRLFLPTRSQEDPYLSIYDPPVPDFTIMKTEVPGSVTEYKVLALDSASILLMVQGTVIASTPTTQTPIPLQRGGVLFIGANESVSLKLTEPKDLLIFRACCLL
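test system = human PMI in coupled enzyme assay | medium = HEPES-buffered pH 7.4 with magnesium and detergent | also added = 1.0 mM mannose-6-phosphate substrate with 0.22 mM NADP+ | compound = 20 µM single dose | times = 20 min incubation at room temperature | measured by = resorufin fluorescence (Ex 544/Em 590 nm) from resazurin via diaphorase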
Avidin fluor: compound fluoresces at 488/530 nm on avidin beads; AID 1775; compound fluorescence 488/530 nm, flow cytometry; stronger effect = higher value; fluorescence (KMESF) at 10 µM; 0.38% of 220,000 active; in the data active = fluorescence above about 47
PMI act: activators of human phosphomannose isomerase; P34949; activation factor at 20 µM; purified human PMI, coupled resazurin fluorescence, 20 min; stronger effect = higher value; 1 = vehicle control, 0 substrate-free wells; 0.005% of 190,000 active;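 active = activation factor of 2 or more at 20 µM, relative to plate controls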
* marks the source's active call; other numbers are inactive results; / = no result shown; + = active, no number; ! = a repeat was not active. Compounds with a hit are over-represented: about 1.4% of the library has one in this group of screens.

SMILES	GSH bead fluor	Diaph act CS	NCF1 inh	PMI act satM6P	Avidin fluor	PMI act
C[c-]1[c-](C)[c-](C)[c-](C)[c-]1C.[Fe].c1cc2nccc(N3CCCC3)[c-]2c1 (centres undefined)	/	/	30*!	/	10	/
Cc1c(Br)c([N+](=O)[O-])nn1CC(=O)Nc1ccc(CC#N)cc1	16	1	10	1	22	1
CC(C)C(=O)Nc1cccc(NC(=O)c2cccc(Br)c2)c1	78	1	1	1	14	0.8
CC12CCC(C(=O)N3CCN(Cc4ccccc4)CC3)(OC1=O)C2(C)C (centres undefined)	8	0.8	32*	1	11	1
Cc1ccnc(NS(=O)(=O)c2ccc(N3C(=O)Nc4ccccc4N3O)cc2)c1	12	1	-4	1.1	9	1.2
Cc1ccc(N2C(=O)CCSC23C(=O)Nc2ccccc23)cc1 (centres undefined)	11	1	5	1	5	0.9
Cc1ccc(C(=O)Nc2nnc(-c3ccc(C(C)(C)C)cc3)s2)cc1	25	0.9	0	0.9	24	0.9
CC1(CC(=O)Nc2ccccc2)NC(=S)N(c2ccccc2)N1 (centres undefined)	14	0.9	-6	1.1	9	1.3
Cc1nc(SCC(=O)NCc2ccccc2)c2oc3ccccc3c2n1	24	0.9	21	0.9	50*	1
O=C(CN1C(=O)S/C(=C\C=C\c2ccccc2)C1=O)Nc1ccccc1C(=O)O	/	/	-29	/	10	/
Cc1cc(-c2csc(N)n2)c(C)n1CCc1ccccc1	13	0.8	-9	2*	7	1.7
Cc1noc(C)c1COC(=O)c1cc(F)c(F)cc1Cl	48	0.9	-21	1	10	1
CCOc1ccccc1NC(=O)c1cc(-c2ccncc2)nc2c(Cl)cccc12	13	1.2	40*	1	9	1
CC(=O)NNc1nc(-c2ccc(C)cc2)cs1	15	0.9	-4	1.1	8	1.2
Cc1ccc2cc3cc(C(=O)N4CCN(Cc5ccccc5)CC4)sc3nc2c1	231*	0.9	-5	1	69*	1
C=CCn1c(=O)c(C#N)cc2c(=O)n3ccccc3nc21	35	0.7	/	0.7	7	1
CCOC(=O)c1c(/N=C/N(C)C)sc(/C=N/Nc2ccccc2)c1-c1ccc(Cl)cc1	4	0.8	-37	2.1*	11	1.5
CCC(=O)N1CCc2cc(S(=O)(=O)NC(Cc3ccccc3)C(=O)NC3CCCCC3C)ccc21 (centres undefined)	44	1	-5	1.1	6	1
Nc1c(S(=O)(=O)c2cccs2)c2nc3ccccc3nc2n1/N=C/c1cccc(O)c1	5	0.6	-48	0.8	57*	0.8
O=C(N/N=C/c1cccnc1)C(O)(c1ccccc1)c1ccccc1	34	0.9	-1	1	12	1
COc1ccc(OCC(=O)Nc2ccc(S(=O)(=O)N3CCN(C)CC3)cc2)cc1	11	0.9	-16	0.9	15	0.8
COc1ccc(Br)cc1S(=O)(=O)n1ccnc1C	35	0.9	-3	1	13	1
CN1CCN(CCCNC(=O)c2ccc(/C=C3/Sc4ccccc4N(Cc4cccc(Cl)c4)C3=O)cc2)CC1	18	1.5	78*	1.1	5	1
O=c1c(N2CCCCC2)coc2ccccc12	20	0.9	-8	2*	37	1.5
S=c1cnc2ccccc2[nH]1	18	0.9	-4	2.1*	5	1.5
SMILES	GSH bead fluor	Diaph act CS	NCF1 inh	PMI act satM6P	Avidin fluor	PMI act
Nc1c(O)ccc2c1C(=O)c1ccccc1C2=O	10	0.8	80*	0.9	23	0.9
Cc1ccc(C(=O)O)cc1S(=O)(=O)N1CCC(C(=O)O)CC1	20	0.9	-4	0.9	16	0.9
CCCCNC(=O)Nc1cc(C(F)(F)F)c[nH]c1=O	35	0.9	-18	0.9	5	0.9
CN(C)c1ccnc(Nc2ccccc2)c1C#N	9	0.9	1	1.1	3	1
CCOC(=O)c1c(CN(C)C)n(C)c2ccc(OC(C)=O)cc12	32	0.8	-8	1	17	1
CCCn1c(=O)c(C(=O)Nc2ccccc2C(=O)OC)c(O)c2ccccc21	8	0.8	45*	1.2	10	1.1
CCN1CCN(S(=O)(=O)c2cc(C(=O)O)ccc2Cl)CC1	/	/	-24	/	58*	/
CC1Cc2ccccc2N1C(=O)CCS(=O)(=O)c1cccs1 (centres undefined)	150*	0.9	5	1	125*	0.9
CSc1ncc(-c2ccc(Cl)cc2)[nH]1	/	/	2	/	8	/
CCOC(=O)COn1c(=O)c(-c2cccs2)[n+]([O-])c2ccccc21	9	0.8	-7	0.7	9	0.8
O=C(NNc1ccc([N+](=O)[O-])cc1)c1ccccc1F	11	1	-3	2.3*	10	1.7
Cn1c(SCc2ccccc2)nnc1C1CCCNC1 (centres undefined)	39	0.9	-7	0.9	5	0.9
COc1ccc(NC(=O)CCS(=O)(=O)c2cccc3nonc23)c(OC)c1	34	0.9	80*	1	6	1
COc1ccc(Cl)cc1S(=O)(=O)n1cnc2ccccc21	15	0.9	-5	1	62*	0.9
COc1cc(CN2CCSCC2)cc(OC)c1OC	37	0.9	7	1	4	0.9
Cc1ccc(S(=O)(=O)Nc2ccc3c(c2)nc2n3CCN(Cc3ccccc3)C2)cc1	25	0.8	-26	2.2*	6	1.5
O=S(=O)(Nc1ccc2c(c1)nc1n2CCN(Cc2ccccc2)C1)c1ccc(Cl)cc1	36	0.9	-37	2.2*	11	1.6
Cc1ccc(S(=O)(=O)N/N=C\c2cc([N+](=O)[O-])ccc2Cl)cc1	34	1	-4	2*	26	1.5
O=C1c2cccc3cccc(c23)C(=O)N1c1ccc2ncccc2c1	20	1	35*	1	4	0.9
CCc1c(C(=O)NCc2ccccc2Cl)[nH]c(C)c1C(C)=O	16	0.9	-6	0.9	6	1
O=C(CN(Cc1ccco1)C(=O)CNS(=O)(=O)c1ccccc1)NC1CCCCC1	24	0.9	-13	1	10	1.1
O=c1cc(CN2CCN(c3ccccc3)CC2)c2c(ccc3ccccc32)o1	14	0.7	-78	0.7	55*	0.9
Cc1cccc(OCc2nnc(SCC(=O)c3cccs3)n2C)c1C	8	0.7	-8	0.9	15	0.9
Cn1cnc([N+](=O)[O-])c1Cl	/	/	-2	/	6	/
